Compound activity: PubChem, Johns Hopkins Ion Channel Center
Rows were chosen to be rich in hits. Some 3.8% of all compounds tested hit in one or more screens of this group.
KCNQ1 pot – potentiates or activates the human KCNQ1 potassium channel. P51787. CHO-K1 KCNQ1, thallium flux FluxOR fluorescence; hits give high values. B-score at 10 µM. 0.35% of 310,000 active;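 active = fluorescence ratio B-score, a plate-corrected score, at least three library SD, with initial intensity B-score within 5 SD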
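Material: CHO-K1 cells stably expressing KCNQ1. Medium: assay buffer for compound exposure, DMSO matched across wells. Reagent: K+/Tl+ depolarizing stimulus. Compound dosing: single-concentration screen. Times: 37 °C overnight plating, 90-min dark dye load, 20-min compound pretreatment. Technique: FluxOR Tl+ flux fluorescence.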
KCNQ1 block – inhibitors of human KCNQ1 potassium channel | CHO-K1 KCNQ1, FluxOR thallium flux fluorescence; hits give high values | B-score at 10 µM | 1.3% of 310,000 active | P51787 | AID 2642;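 active = compounds whose thallium flux B-score, printed positive for inhibition, exceeds three library SD while starting fluorescence stays within three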;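 note: channel opened by potassium depolarization with thallium stimulus after 20 min compound exposure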
KCNK9 block – blocks the human KCNK9 two-pore domain potassium channel | Q9NPC2 | HEK293 KCNK9, FluxOR thallium flux fluorescence; hits give low values | B-score at 10 µM | 1.2% of 310,000 active | AID 488922;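 active = ratio B-score over 3 SD below the library mean, with starting fluorescence within 5 SD of its mean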;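 note: negative B-score means less thallium flux so channel inhibition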
Target sequence (Q9NPC2 whole entry, looked up, the tested form may be a part): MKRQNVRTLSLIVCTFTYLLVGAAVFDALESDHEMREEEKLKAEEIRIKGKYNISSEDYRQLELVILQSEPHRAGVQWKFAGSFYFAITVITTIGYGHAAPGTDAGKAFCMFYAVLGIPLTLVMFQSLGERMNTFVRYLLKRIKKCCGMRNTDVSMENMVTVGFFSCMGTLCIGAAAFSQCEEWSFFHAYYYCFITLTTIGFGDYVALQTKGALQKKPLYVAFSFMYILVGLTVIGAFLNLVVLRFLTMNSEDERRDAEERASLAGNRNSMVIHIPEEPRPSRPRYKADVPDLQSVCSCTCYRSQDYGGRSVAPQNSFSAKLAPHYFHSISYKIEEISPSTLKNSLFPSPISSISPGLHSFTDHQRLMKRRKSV
KCNK3 inh – human KCNK3 channel inhibition, primary screen; O14649; CHO-KCNK3 thallium flux, FluxOR fluorescence; hits give low values; B-score at 10 µM; 0.84% of 340,000 active; AID 602410;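 active = B-score under library mean minus 4 SD, starting fluorescence ratio at most library mean plus 5 SD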;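 note: more negative B-score means stronger inhibition of thallium flux through KCNK3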
Kir21 block – blocks the mouse Kir2.1 inward-rectifier potassium channel | P35561 | HEK293-Kir2.1, FluxOR thallium flux fluorescence; hits give low values | B-score at 10 µM | 0.85% of 310,000 active;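 active = fluorescence ratio B-score at or below minus 3 SD of library scores, with starting-brightness B-score within 2 SD, cut at about -4.2 in these data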;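 note: channel flux triggered by added potassium and thallium sulfate stimulus; B-score of peak minus minimum fluorescence over baseline after thallium stimulus; more negative B-score means stronger Kir2.1 block with less thallium influx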
hERG rescue – compounds protecting human hERG from proarrhythmic drug block; Q12809; CHO-hERG, FluxOR thallium flux, dofetilide IC70 present; activation (rescue from dofetilide block), less the hit threshold, % at 10 µM; 0.51% of 310,000 active;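 active = activation above the mean of controls blocked by dofetilide plus 5 SD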;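 note: thallium influx through hERG after potassium depolarization seen as dye fluorescence rise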
An asterisk follows results filed as active; i = inactive; . = no result shown.

SMILES	KCNQ1 pot	KCNQ1 block	KCNK9 block	KCNK3 inh	Kir21 block	hERG rescue
CCN(Cc1ccncc1)Cc1cn(C)nc1-c1ccc(Oc2ccccc2)cc1	i	6*	i	i	-1.4	-14
CCOC(=O)C1=C(C)N=c2s/c(=C\c3ccc(OCC(=O)O)c(OC)c3)c(=O)n2C1c1ccc(OC)cc1 (configuration not stated)	i	i	i	i	1.9	-1
CCOC(=O)c1c(C)n(-c2ccc(OC)cc2)c2ccc(O)c(CN(C)C)c12	i	i	i	i	-2	-17
COc1ccc(-n2cc(CNCCc3ncc(C)[nH]3)c(-c3ccccc3Cl)n2)cc1	i	i	i	i	-4.8*	-16
C=CCNCCCCOc1ccccc1-c1ccccc1	i	i	i	i	-5.7*	-11
CN(C)c1ccc(/C=C/c2ccc3c4ccccc4ccc3[n+]2-c2ccccc2)cc1	.	.	.	-16*	.	.
COc1cc2c(cc1OC)CN(C(=O)/C=C/c1cccs1)CC2	i	i	i	i	2.2	-4
CCn1c(SCc2cccc(C(F)(F)F)c2)nnc1-c1ccco1	i	i	i	i	-1.7	-11
O=C(c1cccc(C(F)(F)F)c1)C1CCCN(C(=O)CN2CCCC2=O)C1 (configuration not stated)	i	i	i	i	1.8	-9
Cc1ccc(C(=O)Cc2ccccc2)c(O)c1	.	.	.	i	.	.
O=C(CN1CCCCC1)Nc1ccccc1	i	i	i	i	0.03	-10
Cc1[nH][nH]c(=O)c1C(c1ccc(-c2ccc(F)cc2)o1)c1c(C)[nH][nH]c1=O	9*	i	i	i	-5.3*	-15
CC(=O)c1cc2ccc(O)cc2oc1=O	i	7*	i	i	-3.1	-19
O=C(NC(CSC(=O)c1ccccc1)C(=O)O)OCc1ccccc1 (configuration not stated)	.	.	.	i	.	.
O=C(Cn1cnc2ccccc21)c1ccccc1	i	i	i	i	0	5.0*
CC(=O)/C(N=Nc1cccc(C(F)(F)F)c1)=C(\C)O	i	i	i	i	1	-4
COc1ccc(CC(=O)Nc2nc(-c3cccnc3)cs2)cc1	i	i	i	i	0.59	-5
O=C(Cc1ccccc1)Nc1ccc(NC(=O)c2cccc(Cl)c2)cc1	i	i	i	i	1.6	-2
Cc1sc2ncnc(N3CCC(C(=O)N(C)CC(=O)Nc4ccc(Cl)c(C(F)(F)F)c4)CC3)c2c1C	i	9*	i	i	1.4	-14
O=C(NC(NC1CCS(=O)(=O)C1)C(Cl)(Cl)Cl)c1cccc(Cl)c1 (configuration not stated)	i	i	i	i	-2.3	-8
CCOP(=O)(OCC)C(NC(=O)Nc1ccc(Cl)cc1)C(=O)N(CC)CC (configuration not stated)	i	i	i	i	-0.35	-8
Nc1nc(CSc2nnnn2-c2ccccc2)nc(N2CCCc3ccccc32)n1	.	.	.	-10*	.	.
Cc1cccc(NC(=O)COc2coc(CN3CCN(c4ccccc4)CC3)cc2=O)c1C	i	i	i	i	-0.74	-12
COc1ccc(N/C=C(\C#N)c2nc3ccccc3n2C)c(OC)c1	i	i	-7*	i	1.2	-14
CCCn1nc(C(=O)Nc2cccc(S(=O)(=O)N(C)c3ccccc3)c2)c2ccccc2c1=O	.	.	.	-9.2*	.	.
OCC1(Cc2ccc(Cl)cc2)CCN(Cc2ccc(F)c(F)c2)CC1	i	i	i	i	-0.93	-9
CCOC(=O)c1c(C)n(-c2ccc(C)cc2)c2ccc(OCC(O)CNCC3CCCO3)cc12 (configuration not stated)	i	7*	i	i	-3.1	-42
